Screening data deposited in PubChem by several laboratories.
This is one part of a sample in which hits are shown more often than they occur.
CD11b adhes enh = enhancers of CD11b/CD18 adhesion to fibrinogen, primary screen, K562 cells, luminescence; ATPlite luminescence; 0.07% of 93,000 active; Integrin beta-2 (Homo sapiens) + Integrin alpha-M (Homo sapiens), P05107+P11215; activation, % at 10 µM; AID 1499, 2009;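 active = 10 µM primary screen giving 50% or more activity, confirmed by 40% or more on retest at that dose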
Target sequence (P05107 whole entry, looked up, other chains not shown): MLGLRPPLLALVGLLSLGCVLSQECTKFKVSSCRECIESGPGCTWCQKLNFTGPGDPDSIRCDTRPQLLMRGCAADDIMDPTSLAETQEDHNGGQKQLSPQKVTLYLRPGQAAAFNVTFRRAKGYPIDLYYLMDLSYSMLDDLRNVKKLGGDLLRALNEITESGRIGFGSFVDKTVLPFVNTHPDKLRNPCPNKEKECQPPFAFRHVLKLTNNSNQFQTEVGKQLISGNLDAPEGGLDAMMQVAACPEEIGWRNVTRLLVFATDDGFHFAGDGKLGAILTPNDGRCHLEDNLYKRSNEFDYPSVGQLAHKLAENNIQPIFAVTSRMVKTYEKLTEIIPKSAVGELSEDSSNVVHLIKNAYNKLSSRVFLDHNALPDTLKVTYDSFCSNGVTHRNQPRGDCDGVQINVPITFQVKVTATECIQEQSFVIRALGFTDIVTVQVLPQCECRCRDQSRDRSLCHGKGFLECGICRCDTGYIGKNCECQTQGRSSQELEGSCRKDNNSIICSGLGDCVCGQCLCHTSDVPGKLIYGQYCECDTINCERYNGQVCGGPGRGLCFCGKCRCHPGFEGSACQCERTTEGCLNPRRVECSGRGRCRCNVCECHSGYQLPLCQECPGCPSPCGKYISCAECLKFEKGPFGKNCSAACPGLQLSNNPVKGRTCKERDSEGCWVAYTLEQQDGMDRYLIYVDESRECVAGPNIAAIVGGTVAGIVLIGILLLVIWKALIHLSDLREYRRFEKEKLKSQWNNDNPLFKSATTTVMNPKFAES
CD11b adhes inh = inhibitors of CD11b/CD18 adhesion to fibrinogen, primary screen, K562 cells, luminescence; ATPlite luminescence; Mn2+ added to activate the integrin; inhibition, % at 10 µM; 0.54% of 93,000 active; AID 1497, 2009;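 active = primary inhibition of 50% or more at 10 µM, then 40% or more on retest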
E coli WT exp = growth inhibitors of wild-type E. coli, primary screen, strain BW25113, expanded library, OD600; OD600 absorbance; growth inhibition, % at 100 µM; 0.15% of 98,000 active;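 active = growth inhibition above about 50% at one test dose, limit read from the data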;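 note: growth measured after 20 h incubation at 37 °C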
tolC growth inh = growth inhibitors of E. coli tolC mutant, primary screen, strain BW25113 ΔtolC::kan, 384-well. 2.2% of 65,000 active. OD615. growth inhibition, % at 10 µM (by protocol);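 active = growth inhibition at or above a cutoff equal to the mean over every tested compound plus 3 SD, cut at about 60% in these data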;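 note: growth measured after 20 h incubation at 37 °C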
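Test system – E. coli BW25113 ΔtolC::kan, tolC deletion mutant strain · Detection – OD at 615 nm · Buffer or medium – LB with kanamycin 50 µg/mL · Times – 20 h compound exposure of bacteria at 37 °C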
* = called active by the depositor; . = no result given.

SMILES | CD11b adhes enh | CD11b adhes inh | E coli WT exp | tolC growth inh
COc1cccc(Cn2cnc3c(NS(=O)(=O)c4cc(Cl)ccc4Cl)c(C)c(C)cc32)c1 | -2 | 18 | -11 | .
Cc1nn(-c2ccccc2)c(Cl)c1/C=C1\SC(=S)NC1=O | -10 | 101* | -19 | .
CCCCCCn1c(N2CCN(c3ccccc3)CC2)nc2c1c(=O)n(C)c(=O)n2C | 3 | 18 | -23 | 80*
O=C(c1ccc(COc2ccccc2Cl)o1)N1CCN(Cc2ccc3c(c2)OCO3)CC1 | . | . | -6 | 52
CCC(Sc1nnc(-c2ccc(C)c(Cl)c2)n1CC)C(=O)Nc1nccs1 (stereo unspecified) | -4 | 56* | 14 | 81*
O=c1c2ccccc2c(C=Nc2cccc(S(=O)(=O)NCc3ccco3)c2)c(O)n1-c1ccc(Cl)cn1 | 0 | -1 | . | .
CSc1cccc(NC(=O)Nc2ccccc2)c1 | 3 | -20 | 2 | 40
COc1ccccc1-n1c(=O)oc2ccc(Cl)cc2c1=O | -12 | 96* | 46 | 100*
Cc1cccc(N2CCN(C(=O)c3ccc(NS(=O)(=O)c4c(C)noc4C)cc3)CC2)c1C | 6 | -22 | -12 | 84*
c1ccc(-c2cnn3c(-c4ccccc4)c(-c4ccccc4)nc3n2)cc1 | 19 | 5 | . | .
Cc1nc(N2CCN(c3ccccc3)CC2)nc2c1C(=O)CC(C)C2 (stereo unspecified) | 0 | -14 | 1 | 46
O=C(Nc1ccc2c(c1)OCCO2)c1coc2ccccc2c1=O | -6 | 52* | . | .
C/C(=N\OC(=O)c1ccc(OC(C)C)cc1)c1ccc(C)c(C)c1 | -6 | 66* | -16 | .
O=C(Nc1cccc(S(=O)(=O)c2cccc(NC(=O)C3CC3)c2)c1)C1CC1 | -3 | 6 | 10 | 94*
COc1ccc(CCN2C(=NC(=O)CCC(=O)O)SC3CS(=O)(=O)CC32)cc1 (stereo unspecified) | . | . | 1 | .
COc1ccc(OCC(O)CNc2ccc(Br)cc2)cc1 (stereo unspecified) | 0 | 9 | 31 | 73*
Cc1ccc(C2CC(c3cccs3)=NN2C(=O)CSc2nc3ccccc3o2)cc1 (stereo unspecified) | 12 | 11 | . | .
O=C(N/N=C/c1ccc(O)cc1)/C(=C/c1ccccc1)CCO | -6 | -3 | . | .
COc1ccc2nc(NC(=O)C3CCN(S(=O)(=O)c4cccs4)CC3)sc2c1 | -4 | 43 | -11 | .
CCn1c(SCC(=O)Nc2nccs2)nnc1-c1ccc(S(=O)(=O)N2CCCCCC2)cc1 | 0 | 16 | -5 | .
CCSc1nnc(NC(=O)c2cnccn2)s1 | -3 | -4 | . | -2
COc1cc(NS(=O)(=O)c2ccc(NC(=O)COc3ccccc3Cl)cc2)nc(OC)n1 | -2 | -27 | -8 | 71*
COc1ccccc1NC(=O)c1ccc(NC(=O)CSc2ncn[nH]2)cc1 | -1 | 11 | . | .
COc1ccc(C2CC(c3ccccc3)n3nc(NC(=O)c4cccs4)nc3N2)cc1 (stereo unspecified) | -5 | 6 | -2 | 65*
Cc1cc(C)nc(SCCn2c(N3CCCCC3)nc3c2c(=O)n(C)c(=O)n3C)n1 | 4 | -3 | -2 | -9
SMILES | CD11b adhes enh | CD11b adhes inh | E coli WT exp | tolC growth inh
O=C(Oc1cc2oc(=O)c3c(c2cc1Cl)CCCC3)c1ccco1 | . | . | -5 | 17
O=C(CSc1nc2ccccc2o1)Nc1nc2c(s1)CCCC2 | . | . | . | 63*
O=C(CSCc1ccc(F)cc1)Nc1ccccc1 | -7 | 15 | -8 | .
O=C1C2C3C=CC(C3)C2C(=O)N1/N=C/c1cc(Br)cc([N+](=O)[O-])c1O (stereo unspecified) | -8 | 57* | 11 | .
O=C(NCCc1c[nH]c2ccccc12)c1cccc(S(=O)(=O)Nc2ccccc2Cl)c1 | -5 | 56* | . | .
COc1ccc(CNC(=O)c2cc(-c3ccccc3OC)on2)cc1 | 0 | 0 | -2 | 69*
COc1ccc(Cl)cc1C(=O)N(Cc1nc(-c2cccc(C)c2)no1)C(C)C | 4 | 8 | -14 | 56
COc1ccccc1NC(=S)NC1CCC(CC2CCC(NC(=S)Nc3ccccc3OC)CC2)CC1 (stereo unspecified) | 15 | 40 | . | .
Cc1cc(C(=O)N2CCN(Cc3ccccc3)CC2)on1 | 21 | -3 | 12 | .
COC(=O)c1ccccc1NC(=O)N1c2ccccc2CC1C (stereo unspecified) | 10 | -18 | -1 | 95*
CCN1C=CC(=C2C(=O)c3ccccc3C2=O)C=C1 | . | . | 0 | -15
CCOC(=O)C1=C(c2ccccc2)NC(SCC(=O)Nc2cccc(C)c2)=C(C#N)C1c1ccco1 (stereo unspecified) | 6 | 4 | -16 | 28
O=C(Nc1nc2n(n1)C(c1ccc(Cl)cc1)CC(c1ccc(Cl)cc1)N2)c1ccco1 (stereo unspecified) | 2 | -25 | -6 | 61*
Cc1ccc(Nc2c([N+](=O)[O-])c(=O)n(C)c3ccccc23)cc1C | -4 | 5 | -1 | .
CCOc1cc(C)nc(NCc2ccccc2)n1 | -3 | -16 | -3 | .
Cc1ccc(C)c(S(=O)(=O)NCc2ccncc2)c1 | . | . | 2 | .
COc1ccc(-c2nnc(SCC(=O)NC3CCCc4ccccc43)n2N)cc1 (stereo unspecified) | 1 | -3 | . | .
COc1ccc(-c2ncccc2OC(=O)C23CC4CC(CC(C4)C2)C3)cc1OC | 4 | 3 | . | .
O=C(Nc1nnc(C2CC2)o1)c1ccc(S(=O)(=O)N2CCCc3ccccc32)cc1 | 0 | -10 | 6 | 100*
Cc1nn(Cc2ccc(C(=O)N3c4ccc(F)cc4CCC3C)o2)c(C)c1Br (stereo unspecified) | 3 | 6 | -5 | 96*
CCOC(=O)c1c(NC(=S)NC(=O)c2ccc(Cn3cc(Cl)cn3)o2)sc2c1CCC(C)C2 (stereo unspecified) | 201* | -2 | -7 | .
COc1ccc(OC)c(-c2cc(C(=O)N3CCCc4ccccc43)no2)c1 | -4 | 8 | -23 | 65*
CCOc1cccc(NC(=O)C2CC(=O)N(C)C(=Nc3ccccc3)S2)c1 (stereo unspecified) | 16 | 32 | -4 | 57
C=CCn1c(NCc2cc(C)ccc2O)nc2ccccc21 | 3 | 1 | 0 | 41
CNC(=O)COC(=O)c1ccc(-c2nc3ccccc3s2)s1 | 11 | 64* | -5 | .
SMILES | CD11b adhes enh | CD11b adhes inh | E coli WT exp | tolC growth inh
COc1ccc(C2C(C#N)=C(N)OC3=C2C(=O)CC(C)(C)C3)cc1Cn1nc(C)c([N+](=O)[O-])c1C (stereo unspecified) | 0 | 12 | . | .
COc1cc(Cc2cnc(N)nc2N)cc(OC)c1OC | -3 | 12 | 100* | 97*
Cc1cc(OCC(=O)Nc2ccncc2)cc(C)c1Br | -9 | 84* | 11 | .
CCCc1[nH]c(=O)c(C#N)c2c1CCCC2 | . | . | 3 | .
Cc1cccc(OCCCCc2c(C)n[nH]c2C)c1 | 6 | 21 | 15 | 100*
CCOc1cc(/C=C(/C#N)c2ccc(F)cc2)ccc1OCc1ccc(C(=O)O)o1 | -1 | 4 | -10 | 82*
COc1ccccc1C1CC(c2ccc(Cl)cc2)Nc2ncnn21 (stereo unspecified) | -4 | 3 | 10 | 60*
CCN(CC)S(=O)(=O)c1ccc2c(c1)nc(SCc1nc3ccsc3c(=O)[nH]1)n2CC | 1 | -9 | 2 | 19
COc1ccc(OCC(O)Cn2c(=N)n(Cc3ccccc3)c3ccccc32)cc1 (stereo unspecified) | -4 | -10 | 25 | 66*
CC(C)c1nc(SCc2c(F)cccc2Cl)c2c(=O)n(C)c(=O)n(C)c2n1 | -1 | 16 | -12 | 17
